The results in this text go back to ChEMBL document CHEMBL1629465, “Efficient synthesis of novel 1,2,4-triazole fused acyclic and 21-28 membered macrocyclic and/or lariat macrocyclic oxaazathia crown compounds with potential antimicrobial activity” (2010).

Holding throughout (format): functional
Common to all, as to conditions: read-out: DIZ

The subject of test [1] is Staphylococcus aureus. Put plainly: Antimicrobial activity against Staphylococcus aureus RCMB 106001 at 1 mg/ml by agar diffusion technique. Summed up:
(§1)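 Agar well diffusion. Test compounds and reference standard drugs were diluted to 5.0, 2.5 and 1.0 mg/mL and applied to 0.6 cm wells. Inhibition zone beyond the control was scored as 0 (no inhibition), + (0.1–0.5 cm), ++ (0.6–1.0 cm) or +++ (1.0–1.5 cm).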

The subject of test [2] is Staphylococcus aureus. Put plainly: Antimicrobial activity against Staphylococcus aureus RCMB 106001 at 5 mg/ml by agar diffusion technique. Summed up:
as §1
In general terms: A growth-free zone around the sample is the usual read-out of agar diffusion tests.

Test [3] relates to Candida albicans. Put plainly: Antimicrobial activity against Candida albicans RCMB 005003 at 1 mg/ml by agar diffusion technique. The gist of the method:
as §1

Test [4] deals with Bacillus subtilis. Put plainly: Antimicrobial activity against Bacillus subtilis RCMB 101001 at 1 mg/ml by agar diffusion technique. Summed up: as §1
In test [5] the test system is Penicillium italicum. The experiment in a line: Antimicrobial activity against Penicillium italicum RCMB 001018 at 5 mg/ml by agar diffusion technique. Summed up:
as §1

In test [6] the test system is Penicillium italicum. The experiment in a line: Antimicrobial activity against Penicillium italicum RCMB 001018 at 1 mg/ml by agar diffusion technique. The gist of the method:
as §1

Test [7] concerns Bacillus subtilis. Put plainly: Antimicrobial activity against Bacillus subtilis RCMB 101001 at 2.5 mg/ml by agar diffusion technique. The gist of the method:
as §1

Test [8] relates to Syncephalastrum racemosum. The experiment in a line: Antimicrobial activity against Syncephalastrum racemosum RCMB 016001 at 1 mg/ml by agar diffusion technique. Summed up: as §1
The test system of test [9] is Staphylococcus aureus. The experiment in a line: Antimicrobial activity against Staphylococcus aureus RCMB 106001 at 2.5 mg/ml by agar diffusion technique. The gist of the method: as §1
Test [10] concerns Escherichia coli. Put plainly: Antimicrobial activity against Escherichia coli RCMB 103001 at 1 mg/ml by agar diffusion technique. The gist of the method: as §1
Test [11] relates to Escherichia coli. The experiment in a line: Antimicrobial activity against Escherichia coli RCMB 103001 at 5 mg/ml by agar diffusion technique. The gist of the method: as §1
The test system of test [12] is Escherichia coli. The experiment in a line: Antimicrobial activity against Escherichia coli RCMB 103001 at 2.5 mg/ml by agar diffusion technique. The gist of the method: as §1
Test [13] concerns Aspergillus fumigatus. The experiment in a line: Antimicrobial activity against Aspergillus fumigatus RCMB 002008 at 2.5 mg/ml by agar diffusion technique. The gist of the method: as §1
In test [14] the test system is Pseudomonas aeruginosa. The experiment in a line: Antimicrobial activity against Pseudomonas aeruginosa RCMB 102002 at 1 mg/ml by agar diffusion technique. Summed up:
as §1

In test [15] the test system is Syncephalastrum racemosum. The experiment in a line: Antimicrobial activity against Syncephalastrum racemosum RCMB 016001 at 2.5 mg/ml by agar diffusion technique. Summed up: as §1
Test [16] has as its system Pseudomonas aeruginosa. Put plainly: Antimicrobial activity against Pseudomonas aeruginosa RCMB 102002 at 2.5 mg/ml by agar diffusion technique. The gist of the method:
as §1

Test [17] concerns Bacillus subtilis. Put plainly: Antimicrobial activity against Bacillus subtilis RCMB 101001 at 5 mg/ml by agar diffusion technique. Summed up: as §1
Test [18] concerns Candida albicans. The experiment in a line: Antimicrobial activity against Candida albicans RCMB 005003 at 2.5 mg/ml by agar diffusion technique. Summed up:
as §1

Test [19] concerns Penicillium italicum. Put plainly: Antimicrobial activity against Penicillium italicum RCMB 001018 at 2.5 mg/ml by agar diffusion technique. The gist of the method:
as §1

Test [20] has as its system Aspergillus fumigatus. The experiment in a line: Antimicrobial activity against Aspergillus fumigatus RCMB 002008 at 1 mg/ml by agar diffusion technique. The gist of the method: as §1
Test [21] deals with Aspergillus fumigatus. The experiment in a line: Antimicrobial activity against Aspergillus fumigatus RCMB 002008 at 5 mg/ml by agar diffusion technique. The gist of the method: as §1
For test [22], the system named is Pseudomonas aeruginosa. The experiment in a line: Antimicrobial activity against Pseudomonas aeruginosa RCMB 102002 at 5 mg/ml by agar diffusion technique. The gist of the method:
as §1

Test [23] deals with Syncephalastrum racemosum. Put plainly: Antimicrobial activity against Syncephalastrum racemosum RCMB 016001 at 5 mg/ml by agar diffusion technique. Summed up:
as §1

In test [24] the test system is Candida albicans. The experiment in a line: Antimicrobial activity against Candida albicans RCMB 005003 at 5 mg/ml by agar diffusion technique. The gist of the method:
as §1

As for `S=c1[nH]nc(-c2cccnc2)n1/N=C\c1ccccc1OCCCOc1ccccc1/C=N\n1c(-c2cccnc2)n[nH]c1=S`, the zone of inhibition at 1000 µg/mL came to 0 mm in the test with Staphylococcus aureus [1]; 0 mm in the test with Candida albicans [3]; 1 mm in the test with Bacillus subtilis [4]; 0 mm in the test on Penicillium italicum [6]; 0 mm in test [8]; 0 mm in the test with Escherichia coli [10]. For the same compound, the zone of inhibition at 1000 µg/mL in the test with Pseudomonas aeruginosa [14] and in the test with Aspergillus fumigatus [20] was 0 mm each time. In addition, the zone of inhibition at 5000 µg/mL in the test on Staphylococcus aureus [2] was 1 mm; with Penicillium italicum [5] it was 0 mm; in the test with Escherichia coli [11], 0 mm; with Bacillus subtilis [17], 1 mm; in the test with Aspergillus fumigatus [21] it was 0 mm; with Pseudomonas aeruginosa [22] it was 0 mm. The zone of inhibition at 5000 µg/mL worked out at 1 mm in test [23] and 0 mm with Candida albicans [24]. The zone of inhibition at 2500 µg/mL in the test on Bacillus subtilis [7] came out at 1 mm; with Staphylococcus aureus [9] it was 1 mm; in the test with Escherichia coli [12], 0 mm; in the test on Aspergillus fumigatus [13], 0 mm; in [15], 1 mm; in the test on Pseudomonas aeruginosa [16] it was 0 mm. For the same compound, the zone of inhibition at 2500 µg/mL in the test on Candida albicans [18] and with Penicillium italicum [19] was 0 mm throughout.
`Nn1c(-c2cccnc2)n[nH]c1=S`: the zone of inhibition at 1000 µg/mL (in the test with Staphylococcus aureus [1]; in the test with Candida albicans [3]; in the test on Bacillus subtilis [4]; with Penicillium italicum [6]; in test [8]; in the test with Escherichia coli [10]) was 0 mm throughout. Besides, the zone of inhibition at 1000 µg/mL in the test on Pseudomonas aeruginosa [14] and in the test with Aspergillus fumigatus [20] was 0 mm each time. In addition, the zone of inhibition at 5000 µg/mL in the test with Staphylococcus aureus [2] is 0 mm; in the test with Penicillium italicum [5], 1 mm; in the test with Escherichia coli [11], 1 mm; in the test on Bacillus subtilis [17] it was 0 mm; with Aspergillus fumigatus [21], 0 mm; with Pseudomonas aeruginosa [22], 0 mm. Moreover, the zone of inhibition at 5000 µg/mL (in test [23]; in the test on Candida albicans [24]) was 0 mm each time. For the same compound, the zone of inhibition at 2500 µg/mL (in the test on Bacillus subtilis [7]; in the test on Staphylococcus aureus [9]; in the test on Escherichia coli [12]; with Aspergillus fumigatus [13]; in [15]; in the test with Pseudomonas aeruginosa [16]) was 0 mm in each case. Further, the zone of inhibition at 2500 µg/mL in the test on Candida albicans [18] and in the test on Penicillium italicum [19] was 0 mm in each case.
As for `S=c1[nH]nc(-c2cccnc2)n1/N=C\c1ccccc1OCCCCOc1ccccc1/C=N\n1c(-c2cccnc2)n[nH]c1=S`, the zone of inhibition at 1000 µg/mL is 0 mm with Staphylococcus aureus [1]; 0 mm in the test with Candida albicans [3]; 0 mm in the test with Bacillus subtilis [4]; 1 mm in the test with Penicillium italicum [6]; 0 mm in [8]; 0 mm with Escherichia coli [10]. The zone of inhibition at 1000 µg/mL in the test with Pseudomonas aeruginosa [14] and with Aspergillus fumigatus [20] was 0 mm in each case. Further, the zone of inhibition at 5000 µg/mL with Staphylococcus aureus [2] was 1 mm; in the test on Penicillium italicum [5], 1 mm; in the test on Escherichia coli [11], 0 mm; in the test on Bacillus subtilis [17] it was 0 mm; in the test on Aspergillus fumigatus [21] it was 0 mm; in the test on Pseudomonas aeruginosa [22], 1 mm. The zone of inhibition at 5000 µg/mL (in [23]; in the test with Candida albicans [24]) was 1 mm in each case. Also, the zone of inhibition at 2500 µg/mL in the test with Bacillus subtilis [7] turned out to be 0 mm; in the test on Staphylococcus aureus [9], 0 mm; in the test with Escherichia coli [12], 0 mm; in the test on Aspergillus fumigatus [13], 0 mm; in test [15], 1 mm; with Pseudomonas aeruginosa [16], 1 mm. The figures for the zone of inhibition at 2500 µg/mL in the test on Candida albicans [18] and with Penicillium italicum [19] were 0 mm and 1 mm, respectively.
With `S=c1[nH]nc(-c2cccnc2)n1/N=C\c1ccccc1OCCOCCOc1ccccc1/C=N\n1c(-c2cccnc2)n[nH]c1=S`, the zone of inhibition at 1000 µg/mL was 0 mm with Staphylococcus aureus [1]; 0 mm in the test with Candida albicans [3]; 1 mm with Bacillus subtilis [4]; 1 mm in the test with Penicillium italicum [6]; 0 mm in test [8]; 0 mm in the test with Escherichia coli [10]. Besides, the zone of inhibition at 1000 µg/mL with Pseudomonas aeruginosa [14] and with Aspergillus fumigatus [20] was 0 mm in each case. Further, the zone of inhibition at 5000 µg/mL worked out at 0 mm in the test on Staphylococcus aureus [2]; 1 mm in the test on Penicillium italicum [5]; 0 mm in the test with Escherichia coli [11]; 1 mm in the test with Bacillus subtilis [17]; 1 mm in the test on Aspergillus fumigatus [21]; 0 mm with Pseudomonas aeruginosa [22]. For the same compound, the figures for the zone of inhibition at 5000 µg/mL (in test [23]; in the test with Candida albicans [24]) were 1 mm and 0 mm, respectively. In addition, the zone of inhibition at 2500 µg/mL is 1 mm in the test on Bacillus subtilis [7]; 0 mm with Staphylococcus aureus [9]; 0 mm with Escherichia coli [12]; 1 mm in the test on Aspergillus fumigatus [13]; 0 mm in [15]; 0 mm in the test with Pseudomonas aeruginosa [16]. Also, the zone of inhibition at 2500 µg/mL in the test on Candida albicans [18] amounted to 0 mm; in the test on Penicillium italicum [19], 1 mm.
`S=c1[nH]nc(-c2cccnc2)n1/N=C\c1ccccc1OCCOCCOCCOc1ccccc1/C=N\n1c(-c2cccnc2)n[nH]c1=S`: the zone of inhibition at 1000 µg/mL is 0 mm in the test with Staphylococcus aureus [1]; 0 mm with Candida albicans [3]; 0 mm in the test on Bacillus subtilis [4]; 1 mm in the test with Penicillium italicum [6]; 0 mm in test [8]; 0 mm in the test with Escherichia coli [10]. The zone of inhibition at 1000 µg/mL in the test on Pseudomonas aeruginosa [14] and in the test with Aspergillus fumigatus [20] was 0 mm each time. The zone of inhibition at 5000 µg/mL is 1 mm with Staphylococcus aureus [2]; 6 mm with Penicillium italicum [5]; 0 mm in the test with Escherichia coli [11]; 0 mm with Bacillus subtilis [17]; 0 mm in the test on Aspergillus fumigatus [21]; 0 mm with Pseudomonas aeruginosa [22]. In addition, the zone of inhibition at 5000 µg/mL turned out to be 0 mm in test [23] and 1 mm in the test with Candida albicans [24]. The zone of inhibition at 2500 µg/mL (with Bacillus subtilis [7]; with Staphylococcus aureus [9]; in the test with Escherichia coli [12]; in the test with Aspergillus fumigatus [13]; in test [15]; in the test with Pseudomonas aeruginosa [16]) was 0 mm in each case. The zone of inhibition at 2500 µg/mL in the test with Candida albicans [18] is 0 mm; in the test with Penicillium italicum [19] it was 1 mm.
Regarding `Nn1c(SCCSc2nnc(-c3cccnc3)n2N)nnc1-c1cccnc1`, the zone of inhibition at 1000 µg/mL is 0 mm in the test on Staphylococcus aureus [1]; 1 mm in the test on Candida albicans [3]; 0 mm in the test with Bacillus subtilis [4]; 0 mm in the test with Penicillium italicum [6]; 0 mm in test [8]; 0 mm in the test with Escherichia coli [10]. Moreover, the zone of inhibition at 1000 µg/mL in the test with Pseudomonas aeruginosa [14] and in the test on Aspergillus fumigatus [20] was 0 mm each time. Moreover, the zone of inhibition at 5000 µg/mL in the test with Staphylococcus aureus [2] was 1 mm; in the test on Penicillium italicum [5], 1 mm; in the test on Escherichia coli [11], 1 mm; in the test on Bacillus subtilis [17], 0 mm; with Aspergillus fumigatus [21] it was 0 mm; in the test with Pseudomonas aeruginosa [22], 0 mm. Moreover, the values for the zone of inhibition at 5000 µg/mL (in [23]; in the test on Candida albicans [24]) were 0 mm and 1 mm, respectively. Moreover, the zone of inhibition at 2500 µg/mL (in the test on Bacillus subtilis [7]; with Staphylococcus aureus [9]; with Escherichia coli [12]; in the test with Aspergillus fumigatus [13]; in test [15]; in the test on Pseudomonas aeruginosa [16]) was 0 mm each time. Further, the zone of inhibition at 2500 µg/mL in the test on Candida albicans [18] and in the test on Penicillium italicum [19] was 1 mm in each case.
